# Measurements reported in ChEMBL document CHEMBL2029325, “Fused piperidines as a novel class of potent and orally available transient receptor potential melastatin type 8 (TRPM8) antagonists” (J Med Chem, 2012).
# pIC50: −log10 of the molar value. Calls of active or inactive are those of the source. No cut-off for these calls is given here.
# Tested on: Rattus norvegicus
# Assay: Antinociceptive activity in Sprague-Dawley rat assessed as inhibition of icilin-induced wet-dog shakes at 3 mg/kg, po administered 90 mins prior icilin challenge measured for 30 mins
# Type: functional
# Conditions: not given
# Summary of the method: (§1)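 Male Sprague–Dawley rats (220–300 g, n = 5–13/treatment) were habituated 30 min to the room, then 20 min to an observation cylinder, kept out of sight of other rats. Compound or vehicle (5% Tween 80/Oraplus) given po 90 min before icilin (0.5 mg/kg ip in 100% PEG 400). Wet-dog shakes counted for 30 min afterwards.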
row,Compound,inhibition in vivo at 3 mg/kg
1,O=C(Nc1ccc(F)cc1)N1CCc2ccccc2[C@H]1c1ccc(C(F)(F)F)cc1,30%

# Tested on: Rattus norvegicus
# Assay: Antinociceptive activity in Sprague-Dawley rat assessed as inhibition of icilin-induced wet-dog shakes at 30 mg/kg, po administered 90 mins prior icilin challenge measured for 30 mins
# Type: functional
# Conditions: not given
# Summary of the method: as §1
row,Compound,inhibition in vivo at 30 mg/kg
1,O=C(Nc1ccc(F)cc1)N1CCc2ccccc2[C@H]1c1ccc(C(F)(F)F)cc1,> 80%

# Tested on: Plasma
# Assay: Plasma concentration in Sprague-Dawley rat at 100 mg/kg, po
# Type: ADME, organism-based
# Set-up: dose 100 mg/kg, route oral
# Conditions: in vivo
# Summary of the method: (§2)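 Male Sprague–Dawley rats (n = 8 per group) dosed po in 5% Tween 80/Oraplus 90 min before icilin challenge in the wet-dog-shake study. Plasma collected 2 h after oral dosing.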
row,Compound,Cp
1,O=C(Nc1ccc(F)cc1)N1CCc2ccccc2[C@@H]1c1ccc(C(F)(F)F)cc1,521 ng/mL

# Tested on: not listed separately
# Assay: Oral bioavailability in Sprague-Dawley rat at 10 mg/kg by LC-MS/MS analysis
# Type: ADME, organism-based
# Conditions: in vivo
# Summary of the method: (§3)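 Fasted male Sprague–Dawley rats, n = 3, given 10 mg/kg by oral gavage as a suspension in 5% Tween 80/Oraplus. Plasma taken predose and at 0.25, 0.5, 1, 2, 4, 6, 8, 12 and 16 h. Measured by LC/MS/MS; noncompartmental analysis; mean(SD).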
row,Compound,bioavailability
1,O=C(Nc1ccc(F)cc1)N1CCc2ccccc2[C@H]1c1ccc(C(F)(F)F)cc1,57%

# Tested on: not listed separately
# Assay: Volume of distribution at steady state in Sprague-Dawley rat at 2 mg/kg, iv by LC-MS/MS analysis
# Type: ADME, organism-based
# Set-up: dose 2 mg/kg, route intravenous
# Conditions: in vivo, read-out: Vdss
# Summary of the method: (§4)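 Fed male Sprague–Dawley rats, n = 3, given 2 mg/kg iv in DMSO. Measured by LC/MS/MS; noncompartmental analysis; mean(SD).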
row,Compound,Vd
1,O=C(Nc1ccc(F)cc1)N1CCc2ccccc2[C@H]1c1ccc(C(F)(F)F)cc1,15.3 L/kg
2,O=C(Nc1ccc(F)cc1)N1CCc2ccccc2[C@@H]1c1ccc(C(F)(F)F)cc1,15.8 L/kg

# Tested on: not listed separately
# Assay: Intrinsic clearance in CD1 rat liver microsomes at 1 uM after 30 mins
# Type: ADME, Microsome
# Conditions: read-out: CLH
row,Compound,microsomal CLint at 1 µM
1,O=C(Nc1ccc(F)cc1)N1CCc2sccc2C1c1ccc(C(F)(F)F)cc1 (stereo not drawn),178 µL/min/mg
2,O=C(c1ccc(F)cc1)N1CCc2sccc2C1c1ccc(C(F)(F)F)cc1 (stereo not drawn),248 µL/min/mg
3,O=C(Nc1ccccc1)N1CCc2sccc2C1c1ccccc1F (stereo not drawn),> 399 µL/min/mg
4,O=C(Nc1ccccc1)N1CCc2sccc2C1c1ccc(F)cc1 (stereo not drawn),> 399 µL/min/mg
5,O=C(Nc1ccccc1)N1CCc2sccc2C1c1cccc(F)c1 (stereo not drawn),> 399 µL/min/mg
6,O=C(Nc1ccc(F)cc1)N1CCc2cc(F)ccc2C1c1ccc(C(F)(F)F)cc1 (stereo not drawn),40 µL/min/mg
7,O=C(Nc1ccc(F)cc1)N1CCc2occc2C1c1ccc(C(F)(F)F)cc1 (stereo not drawn),109 µL/min/mg
8,O=C(Nc1ccc(F)cc1)N1CCc2cccc(F)c2C1c1ccc(C(F)(F)F)cc1 (stereo not drawn),43 µL/min/mg
9,O=C(Nc1ccc(F)cc1)N1CCc2scnc2C1c1ccc(C(F)(F)F)cc1 (stereo not drawn),110 µL/min/mg
10,O=C(Nc1ccccc1)N1CCc2sccc2C1c1cccc(C(F)(F)F)c1 (stereo not drawn),> 399 µL/min/mg
11,O=C(Nc1ccccc1)N1CCc2sccc2C1C1CC1 (stereo not drawn),> 399 µL/min/mg
12,CC(C)N1CCc2sccc2C1c1ccc(C(F)(F)F)cc1 (stereo not drawn),< 14 µL/min/mg
13,O=C(Nc1ccc(F)cc1)N1CCc2ccsc2C1c1ccc(C(F)(F)F)cc1 (stereo not drawn),206 µL/min/mg
14,O=C(c1ccccc1F)N1CCc2sccc2C1c1ccc(C(F)(F)F)cc1 (stereo not drawn),> 399 µL/min/mg
15,O=C(Nc1ccccc1)N1CCc2sccc2C1c1ccccc1 (stereo not drawn),> 399 µL/min/mg
16,CC(C)NC(=O)N1CCc2sccc2C1c1ccc(C(F)(F)F)cc1 (stereo not drawn),> 399 µL/min/mg
17,O=C(Cc1ccc(F)cc1)N1CCc2sccc2C1c1ccc(C(F)(F)F)cc1 (stereo not drawn),> 399 µL/min/mg
18,O=C(Nc1ccccc1)N1CCc2sccc2C1c1ccc(C(F)(F)F)cc1 (stereo not drawn),211 µL/min/mg
19,O=C(Nc1ccc(F)cc1)N1CCCc2ccccc2C1c1ccc(C(F)(F)F)cc1 (stereo not drawn),146 µL/min/mg
20,O=C(Nc1ccccc1)N1CCc2sccc2C1,180 µL/min/mg
21,O=C(Nc1ccccc1F)N1CCc2sccc2C1c1ccc(C(F)(F)F)cc1 (stereo not drawn),342 µL/min/mg
22,O=C(Nc1cccc(F)c1)N1CCc2sccc2C1c1ccc(C(F)(F)F)cc1 (stereo not drawn),278 µL/min/mg

# Target: Transient receptor potential cation channel subfamily M member 8 (Rattus norvegicus, UniProt Q8R455)
# Sequence (Q8R455 whole entry): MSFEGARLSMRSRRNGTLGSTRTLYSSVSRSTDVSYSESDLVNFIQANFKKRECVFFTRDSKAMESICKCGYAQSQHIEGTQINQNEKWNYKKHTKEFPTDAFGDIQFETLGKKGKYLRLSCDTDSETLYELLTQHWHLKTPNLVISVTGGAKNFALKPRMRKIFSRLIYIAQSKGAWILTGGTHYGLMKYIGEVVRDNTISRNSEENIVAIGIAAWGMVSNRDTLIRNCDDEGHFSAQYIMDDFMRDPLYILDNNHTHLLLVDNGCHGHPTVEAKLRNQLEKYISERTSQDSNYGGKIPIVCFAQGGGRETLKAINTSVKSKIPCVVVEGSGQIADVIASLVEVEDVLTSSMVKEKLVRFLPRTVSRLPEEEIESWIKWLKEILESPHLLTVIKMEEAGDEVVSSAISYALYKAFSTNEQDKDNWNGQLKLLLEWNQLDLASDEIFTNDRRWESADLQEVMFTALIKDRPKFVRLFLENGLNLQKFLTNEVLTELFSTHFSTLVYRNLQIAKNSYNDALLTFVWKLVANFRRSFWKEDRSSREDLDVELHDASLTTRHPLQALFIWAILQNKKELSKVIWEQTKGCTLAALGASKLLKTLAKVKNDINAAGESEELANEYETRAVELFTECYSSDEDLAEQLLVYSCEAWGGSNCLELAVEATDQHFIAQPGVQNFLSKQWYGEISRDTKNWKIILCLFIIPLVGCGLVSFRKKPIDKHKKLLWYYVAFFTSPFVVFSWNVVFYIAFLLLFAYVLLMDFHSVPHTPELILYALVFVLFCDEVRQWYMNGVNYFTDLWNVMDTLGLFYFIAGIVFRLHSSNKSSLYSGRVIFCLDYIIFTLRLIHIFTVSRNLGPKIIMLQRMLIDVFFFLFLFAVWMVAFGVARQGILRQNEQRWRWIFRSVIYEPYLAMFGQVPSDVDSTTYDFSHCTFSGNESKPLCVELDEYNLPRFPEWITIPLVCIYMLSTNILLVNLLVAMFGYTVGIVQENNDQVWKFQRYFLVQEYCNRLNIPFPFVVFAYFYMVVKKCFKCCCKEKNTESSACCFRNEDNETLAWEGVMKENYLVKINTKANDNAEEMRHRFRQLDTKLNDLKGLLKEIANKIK
# Assay: Antagonist activity at rat TRPM8 expressed in CHO cells assessed as inhibition of icilin-induced Ca2+ influx incubated 2.5 mins prior icilin induction by flash luminometry
# Type: functional, cell-based
# Conditions: not given
# Summary of the method: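 CHO cells stably expressing rat TRPM8 under a tetracycline-inducible T-REx system, co-transfected with aequorin. Seeded 24 h before assay; expression induced with 0.5 μg/mL tetracycline. Luminescence was read on a CCD-camera luminometer.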
row,Compound,pIC50
1,O=C(Nc1ccc(F)cc1)N1CCc2sccc2C1c1ccc(C(F)(F)F)cc1 (stereo not drawn),6.47
2,O=C(c1ccc(F)cc1)N1CCc2sccc2C1c1ccc(C(F)(F)F)cc1 (stereo not drawn),< 4.70
3,O=C(Nc1ccccc1)N1CCc2sccc2C1c1ccccc1F (stereo not drawn),5.64
4,O=C(Nc1ccccc1)N1CCc2sccc2C1c1ccc(F)cc1 (stereo not drawn),5.74
5,O=C(Nc1ccccc1)N1CCc2sccc2C1c1cccc(F)c1 (stereo not drawn),5.88
6,O=C(Nc1ccc(F)cc1)N1CCc2cc(F)ccc2C1c1ccc(C(F)(F)F)cc1 (stereo not drawn),6.52
7,O=C(Nc1ccc(F)cc1)N1CCc2occc2C1c1ccc(C(F)(F)F)cc1 (stereo not drawn),6.59
8,O=C(Nc1ccc(F)cc1)N1CCc2cccc(F)c2C1c1ccc(C(F)(F)F)cc1 (stereo not drawn),6.10
9,O=C(Nc1ccc(F)cc1)N1CCc2scnc2C1c1ccc(C(F)(F)F)cc1 (stereo not drawn),7.03
10,O=C(Nc1ccccc1)N1CCc2sccc2C1c1cccc(C(F)(F)F)c1 (stereo not drawn),5.74
11,O=C(Nc1ccccc1)N1CCc2sccc2C1C1CC1 (stereo not drawn),5.25
12,CC(C)N1CCc2sccc2C1c1ccc(C(F)(F)F)cc1 (stereo not drawn),< 4.70
13,O=C(Nc1ccc(F)cc1)N1CCc2ccsc2C1c1ccc(C(F)(F)F)cc1 (stereo not drawn),6.82
14,O=C(c1ccccc1F)N1CCc2sccc2C1c1ccc(C(F)(F)F)cc1 (stereo not drawn),6.29
15,O=C(Nc1ccccc1)N1CCc2sccc2C1c1ccccc1 (stereo not drawn),5.77
16,CC(C)NC(=O)N1CCc2sccc2C1c1ccc(C(F)(F)F)cc1 (stereo not drawn),6.26
17,O=C(Cc1ccc(F)cc1)N1CCc2sccc2C1c1ccc(C(F)(F)F)cc1 (stereo not drawn),6.05
18,O=C(Nc1ccccc1)N1CCc2sccc2C1c1ccc(C(F)(F)F)cc1 (stereo not drawn),6.54
19,O=C(Nc1ccc(F)cc1)N1CCCc2ccccc2C1c1ccc(C(F)(F)F)cc1 (stereo not drawn),< 4.70
20,O=C(Nc1ccccc1)N1CCc2sccc2C1,< 4.70
21,O=C(Nc1ccccc1F)N1CCc2sccc2C1c1ccc(C(F)(F)F)cc1 (stereo not drawn),6.22
22,O=C(Nc1cccc(F)c1)N1CCc2sccc2C1c1ccc(C(F)(F)F)cc1 (stereo not drawn),6.11

# Tested on: Rattus norvegicus
# Assay: Antinociceptive activity in Sprague-Dawley rat assessed as inhibition of icilin-induced wet-dog shakes at 100 mg/kg, po administered 90 mins prior icilin challenge measured for 30 mins
# Type: functional, organism-based
# Set-up: dose 100 mg/kg
# Conditions: not given
# Summary of the method: as §1
row,Compound,inhibition
1,O=C(Nc1ccc(F)cc1)N1CCc2ccccc2[C@@H]1c1ccc(C(F)(F)F)cc1,inactive

# Tested on: not listed separately
# Assay: AUC (infinity) in Sprague-Dawley rat at 2 mg/kg, iv by LC-MS/MS analysis
# Type: ADME, organism-based
# Set-up: time infinity, dose 2 mg/kg, route intravenous
# Conditions: plasma
# Summary of the method: as §4
row,Compound,AUC(0-inf)
1,O=C(Nc1ccc(F)cc1)N1CCc2ccccc2[C@H]1c1ccc(C(F)(F)F)cc1,763 ng·h/mL
2,O=C(Nc1ccc(F)cc1)N1CCc2ccccc2[C@@H]1c1ccc(C(F)(F)F)cc1,347 ng·h/mL

# Tested on: not listed separately
# Assay: Cmax in Sprague-Dawley rat at 10 mg/kg, po by LC-MS/MS analysis
# Type: ADME, organism-based
# Set-up: dose 10 mg/kg, route oral
# Conditions: in vivo
# Summary of the method: as §3
row,Compound,Cmax
1,O=C(Nc1ccc(F)cc1)N1CCc2ccccc2[C@H]1c1ccc(C(F)(F)F)cc1,265 ng/mL

# Tested on: Rattus norvegicus
# Assay: Antinociceptive activity in po dosed Sprague-Dawley rat assessed as inhibition of icilin-induced wet-dog shakes administered 90 mins prior icilin challenge measured for 30 mins
# Type: functional, organism-based
# Conditions: not given
# Summary of the method: as §1
Compound,EC50,inhibition
O=C(Nc1ccc(F)cc1)N1CCc2ccccc2[C@H]1c1ccc(C(F)(F)F)cc1,0.209 µg/mL,Dose-dependent effect

# Tested on: Plasma
# Assay: Plasma concentration in Sprague-Dawley rat at 30 mg/kg, po
# Type: ADME, organism-based
# Set-up: dose 30 mg/kg, route oral
# Conditions: in vivo
# Summary of the method: as §2
row,Compound,Cp
1,O=C(Nc1ccc(F)cc1)N1CCc2ccccc2[C@H]1c1ccc(C(F)(F)F)cc1,460 ng/mL

# Tested on: not listed separately
# Assay: AUC (infinity) in Sprague-Dawley rat at 10 mg/kg, po by LC-MS/MS analysis
# Type: ADME, organism-based
# Set-up: time infinity, dose 10 mg/kg, route oral
# Conditions: plasma
# Summary of the method: as §3
row,Compound,AUC(0-inf)
1,O=C(Nc1ccc(F)cc1)N1CCc2ccccc2[C@H]1c1ccc(C(F)(F)F)cc1,1750 ng·h/mL
